Measurements reported in article PMC9643332 (Bioorganic Chemistry, 2022).
Entries after “also recorded” stand apart in the source; their conditions may differ.

Tests used:
SARS-CoV-2 3CL^pro [1] = target: T1, SARS-CoV-2 3CL^pro (Severe acute respiratory syndrome coronavirus 2, UniProt P0DTD1); experiment: biochemical; assay type: biochemical; conditions: for inhibition at 100 µM: read-out: inhibition against SARS-CoV-2 3CLpro
SARS-CoV-2 = conditions: Huh7-ACE2, HeLa-ACE2 and A549-ACE2 cells; in the micromolar range, similar to Remdesivir; cited from earlier work
SARS-CoV-2 3CL^pro [2] = target: T1, SARS-CoV-2 3CL^pro; experiment: Fluorescence quenching assay; assay type: binding; conditions: 3 μM 3CLpro
SARS-CoV-2 3CL^pro [3] = target: T1, SARS-CoV-2 3CL^pro; experiment: CD spectroscopy, secondary structure content by CDNN; conditions: 20 μM 3CLpro
SARS-CoV-2 3CL^pro [4] = target: T1, SARS-CoV-2 3CL^pro; assay type: biochemical
SARS-CoV-2 3CL^pro [5] = target: T1, SARS-CoV-2 3CL^pro; experiment: Enzymatic inhibition assay in the presence of DTT or GSH; assay type: biochemical; conditions: 10 μM compound
Procedure, shortened: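 The thiol-dependence FRET assay preincubated SARS-CoV-2 3CLpro with test compound in reaction buffer (0.1 M PBS, 1 mM EDTA, pH 7.4), with 4 mM DTT or 1 mM GSH, or without either.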

HCoV-229E 3CL^pro = HCoV-229E 3CL^pro (Human coronavirus 229E, UniProt P0C6X1); experiment: biochemical
[6] = target: Dipeptidyl peptidase IV (DPP-IV) (Homo sapiens, UniProt P27487); experiment: Human protease selectivity: DPP-IV inhibition in human plasma with GP-BAN probe; assay type: biochemical; conditions: 0, 1, 10, 100 μM
Procedure, shortened: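 Human plasma served as the DPP-IV source and was incubated 1 h with test compound at 0, 1, 10 or 100 μM in 0.1 M PBS, pH 7.4, 1 mM EDTA. Adding the DPP-IV-selective fluorogenic probe at 100 µM started the reaction. Fluorescence (ex 430 nm, em 535 nm) was read immediately over 20 min.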

[7] = target: T2, human chymotrypsin C (CTRC) (Homo sapiens, UniProt Q99895); experiment: Human protease selectivity: CTRC inhibition; assay type: biochemical; conditions: 0, 1, 10, 100 μM
T2 sequence (Q99895 30-268): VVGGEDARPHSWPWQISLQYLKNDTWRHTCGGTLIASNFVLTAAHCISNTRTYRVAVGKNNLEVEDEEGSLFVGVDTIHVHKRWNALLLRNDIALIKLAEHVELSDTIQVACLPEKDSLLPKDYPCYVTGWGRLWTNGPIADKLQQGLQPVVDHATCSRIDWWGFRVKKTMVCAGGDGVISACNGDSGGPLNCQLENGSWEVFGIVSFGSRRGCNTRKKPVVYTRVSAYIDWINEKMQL

Dipeptidyl peptidase IV (DPP-IV), sequence (P27487 39-766): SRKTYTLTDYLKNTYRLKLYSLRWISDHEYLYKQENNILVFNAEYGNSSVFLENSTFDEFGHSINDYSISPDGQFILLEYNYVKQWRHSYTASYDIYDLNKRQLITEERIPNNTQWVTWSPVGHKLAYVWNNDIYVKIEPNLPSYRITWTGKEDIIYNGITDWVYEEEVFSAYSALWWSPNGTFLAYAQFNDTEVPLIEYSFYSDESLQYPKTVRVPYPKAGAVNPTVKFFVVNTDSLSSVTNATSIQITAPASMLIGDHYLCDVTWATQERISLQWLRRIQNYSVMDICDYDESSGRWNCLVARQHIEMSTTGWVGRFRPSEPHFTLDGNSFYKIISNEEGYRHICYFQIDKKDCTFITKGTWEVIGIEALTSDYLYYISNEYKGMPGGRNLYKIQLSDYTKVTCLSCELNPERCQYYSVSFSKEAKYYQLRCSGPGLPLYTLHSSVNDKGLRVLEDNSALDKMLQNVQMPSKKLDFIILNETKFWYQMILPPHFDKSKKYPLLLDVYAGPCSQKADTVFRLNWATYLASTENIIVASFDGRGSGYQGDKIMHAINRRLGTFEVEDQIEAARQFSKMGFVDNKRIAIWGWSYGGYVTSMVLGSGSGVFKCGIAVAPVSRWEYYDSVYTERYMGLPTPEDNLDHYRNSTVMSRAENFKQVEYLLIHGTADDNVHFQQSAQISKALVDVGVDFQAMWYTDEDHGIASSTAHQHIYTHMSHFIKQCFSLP
HCoV-229E 3CL^pro, sequence (P0C6X1 2966-3267): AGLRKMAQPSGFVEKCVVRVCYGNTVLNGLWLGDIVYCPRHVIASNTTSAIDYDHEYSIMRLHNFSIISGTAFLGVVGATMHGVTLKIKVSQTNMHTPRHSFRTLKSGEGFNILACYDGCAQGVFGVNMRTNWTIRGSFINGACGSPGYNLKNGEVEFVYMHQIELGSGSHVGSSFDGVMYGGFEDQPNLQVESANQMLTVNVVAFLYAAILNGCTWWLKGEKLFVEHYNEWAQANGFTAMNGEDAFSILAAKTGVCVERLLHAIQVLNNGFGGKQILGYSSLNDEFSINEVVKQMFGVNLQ

## CCCCCCCCCCCC[N+](C)(C)CCOc1ccccc1 [Domiphen bromide]
SARS-CoV-2 3CL^pro [1]
  IC50: 45.9 ± 16.5 µM
  inhibition at 100 µM: > 90%

## CCCCCCCCCCCCCCCC[N+](C)(C)Cc1ccccc1 [Cetalkonium chloride]
SARS-CoV-2 3CL^pro [1]
  IC50: 3.5 ± 0.47 µM
  inhibition at 100 µM: > 90%

## CCCCCCCCCCCCCCCC[N+](C)(C)CCN(Cc1ccc(OC)cc1)c1ncccn1 [Thonzonium bromide]
SARS-CoV-2
  antiviral effect against SARS-CoV-2 in cells: effective against SARS-CoV-2
SARS-CoV-2 3CL^pro [2]
  KSV (Stern-Volmer quenching constant): 39600 L/mol
SARS-CoV-2 3CL^pro [2]; τ0 about 10^-8 s
  Kq (bimolecular quenching rate constant): 3.96e+12 M⁻¹ s⁻¹
SARS-CoV-2 3CL^pro [3]; 50 μM Thonzonium bromide
  Antiparallel (%): 18.60%
  Parallel (%): 6.30%
  Random coil (%): 30.70%
  Total sum (%): 95.40%
  α-helix (%): 25.50%
  β-turn (%): 14.20%
SARS-CoV-2 3CL^pro [3]; 100 μM Thonzonium bromide
  Antiparallel (%): 22.00%
  Parallel (%): 6.20%
  Random coil (%): 32.20%
  Total sum (%): 96.10%
  α-helix (%): 20.20%
  β-turn (%): 15.50%
SARS-CoV-2 3CL^pro [3]; 200 μM Thonzonium bromide
  Antiparallel (%): 33.60%
  Parallel (%): 6.30%
  Random coil (%): 34.00%
  Total sum (%): 102.10%
  α-helix (%): 12.30%
  β-turn (%): 15.90%
SARS-CoV-2 3CL^pro [4]
  type of inhibition: non-competitive inhibitor
SARS-CoV-2 3CL^pro [1]
  inhibition of protease activity in primary screening: significantly inhibit
SARS-CoV-2 3CL^pro [5]; 1 mM GSH
  inhibition against SARS-CoV-2 3CLpro in the presence of GSH: potent inhibition
SARS-CoV-2 3CL^pro [5]; 4 mM DTT
  inhibition against SARS-CoV-2 3CLpro in the presence of DTT: potent inhibition
HCoV-229E 3CL^pro
  IC50: 6.47 µM
[6]
  inhibitory activity towards DPP-IV: didn’t exhibit inhibitory activity; also recorded: did not show measurable activity; also recorded: does not inhibit
[7]
  inhibitory activity towards CTRC: didn’t exhibit inhibitory activity; also recorded: did not show measurable activity; also recorded: does not inhibit

## CCCCCCCCOc1ccccc1C(=O)Nc1ccc(C(=O)OCC[N+](C)(CC)CC)cc1 [Otilonium bromide]
SARS-CoV-2 3CL^pro [1]
  IC50: 27.7 ± 0.33 µM
  inhibition of protease activity in primary screening: significantly inhibit

## C[N+](C)(C)CCCCCCCCCC[N+](C)(C)C [Decamethonium bromide]
SARS-CoV-2 3CL^pro [1]
  IC50: > 100 µM
SARS-CoV-2 3CL^pro [1]; 100 µM
  inhibition against SARS-CoV-2 3CLpro: no inhibitory activity

## CCCCCCCCCCCCCCCC[N+](C)(C)C [Cetrimonium bromide]
SARS-CoV-2 3CL^pro [1]
  IC50: 12.8 ± 0.63 µM
  inhibition of protease activity in primary screening: significantly inhibit
